Experimental data gathered from unrelated publications.
Each line is one published result; the experiments were not run side by side.
Effect on: cell growth or viability

SMILES	cell line	method	time	setting	IC50
C=CC(=O)Nc1cc(Nc2nccc(-c3cn(C)c4ccccc34)n2)c(OC)cc1N(C)CCN(C)C	NCI-H460	–	72 h	–	5380 nM
N#Cc1cc(/C=N/NC(=N)N/N=C/c2ccc(OC(F)(F)F)cc2)ccc1F	L6	resazurin	70 h	–	7050 nM
CO[C@]12C[C@@H](COC(=O)c3cncc(Br)c3)CN(C)[C@@H]1Cc1cn(C)c3cccc2c13	HNE1	MTT	48 h	–	1450 nM
N=C(NN=CCc1ccc(OC(F)F)cc1)NN=CCc1ccc(OC(F)F)cc1	L6	resazurin	70 h	–	2030 nM
C=C(F)C(=O)N1CCN(c2nc(OC[C@@H]3CCCN3C)nc3c2CCN(c2cccc4cccc(Cl)c24)C3)C[C@@H]1CC#N	A-427	ATP luminescence	–	3D culture	> 1000 nM
Cc1cc(/C=C/C#N)cc(C)c1Nc1ccnc(Nc2ccc(C#N)cc2)n1	HK-1	MTT	48 h	–	7590 nM
N#Cc1cccc(CC=NNC(=N)NN=CCc2cccc(C#N)c2)c1	L6	resazurin	70 h	–	2630 nM
COc1cc2nc(N3CCN(C(=O)c4ccco4)CC3)nc(N)c2cc1OC	HK-1	MTT	48 h	–	30000 nM
COc1cc2c3c(n(CCCN4CCOCC4)c(=O)c2cc1OC)-c1nc2c(cc1C3=O)OCO2	RS4-11	MTS	72 h	–	283 nM
CC12C(=O)Nc3ccccc3C(=O)CCN1C(=O)c1ccccc12 (centres unmarked)	L6	–	–	–	> 300000 nM
CCNCCCn1c2c(c3cc(OC)c(OC)cc3c1=O)C(=O)c1cc3c(nc1-2)OCO3	RS4-11	MTS	72 h	–	38 nM
CN1C(=O)C2c3ccccc3C(=O)N2CCC(=O)c2ccccc21 (centres unmarked)	L6	–	–	–	> 300000 nM
N=C(NN=Cc1ccc(OC(F)F)cc1)NN=Cc1ccc(OC(F)F)cc1	L6	resazurin	70 h	–	13400 nM
CO/N=C1/CCN2C(=O)c3ccccc3C2C(=O)Nc2ccccc21 (centres unmarked)	L6	–	–	–	> 300000 nM
CN1C(=O)CCC(N2Cc3c(C#CC4CCN(C(=O)[C@H]5CC[C@H](NC(=O)[C@@H]6NC7(CCCCC7)[C@@]7(C(=O)Nc8cc(Cl)ccc87)[C@H]6c6cccc(Cl)c6F)CC5)CC4)cccc3C2=O)C1=O (some centres unmarked)	RS4-11	–	–	–	751 nM
COc1cc2nc(N3CCN(C(=O)C4COc5ccccc5O4)CC3)nc(N)c2cc1OC (centres unmarked)	HNE1	MTT	48 h	–	22400 nM
O=C1Nc2ccccc2C2(O)CCN3C12c1ccccc1S3(=O)=O (centres unmarked)	L6	–	–	–	> 290000 nM
N=C(N/N=C/c1cccc([N+](=O)[O-])c1)N/N=C/c1cccc([N+](=O)[O-])c1	L6	resazurin	70 h	–	17700 nM
O=C1CCN2C(=O)c3ccccc3C2C(=O)Nc2ccc(F)cc21 (centres unmarked)	L6	–	–	–	> 310000 nM
N=C(NN=Cc1ccc(N2CCOCC2)cc1)NN=Cc1ccc(N2CCOCC2)cc1	L6	resazurin	70 h	–	2300 nM
Cc1c(C(=O)O)ccc2c3n(nc12)[C@@H]1[C@H](C3)N(CC2CC2)[C@@]2(C(=O)Nc3cc(Cl)ccc32)[C@H]1c1cccc(Cl)c1F	Colon 26	resazurin	72 h	–	259 nM
CC1(C)CCC(CN2CCN(c3ccc(C(=O)NS(=O)(=O)c4ccc(NCC5CCOCC5)c([N+](=O)[O-])c4)c(Oc4cnc5[nH]ccc5c4)c3)CC2)=C(c2ccc(Cl)cc2)C1	RS4-11	ATP luminescence	48 h	–	4.5 nM
COc1cc2c3c(n(CCCNC(C)C)c(=O)c2cc1OC)-c1nc2c(cc1C3=O)OCO2	RS4-11	MTS	72 h	–	53 nM
